What was measured:
preformed Aβ1–42 fibrils [1] = molecular target: T1, preformed Aβ1–42 fibrils (Homo sapiens, UniProt P05067); experiment: Atomic force microscopy imaging of preformed Aβ1–42 fibrils; details: 25 μM fibrils with 25 μM amentoflavone, 1 h
Aβ1–42 fibrils = Aβ1–42 fibrils (Homo sapiens, UniProt P05067); experiment: SDS-PAGE electrophoresis and immunoblotting with anti-Aβ antibody 6E10; details: 25 μM fibrils with 25 μM amentoflavone, glutaraldehyde cross-linked
preformed Aβ1–42 fibrils [2] = molecular target: T1, preformed Aβ1–42 fibrils; experiment: Aβ1–42 disaggregation assay; format: biochemical
In short: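 Fibrils preformed by incubating 20 μM recombinant human Aβ1–42 with 5 μM ThT in PBS buffer (pH 7.40), 37°C, 24 h. Test compound then added at final 10, 2, 0.4, 0.08 μM, or DMSO control, and incubated a further 7 h at 37°C. ThT fluorescence read every 2.5 min (ex 460/em 508 nm). EC50 from curves of percent change in ThT intensity versus concentration. Four independent experiments, duplicate samples; mean ± SEM.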

[3] = molecular target: Recombinant human Aβ1–42 peptide (Homo sapiens, UniProt P05067); experiment: Aβ1–42 aggregation assay; format: biochemical
Sequence of Recombinant human Aβ1–42 peptide (P05067 672-713): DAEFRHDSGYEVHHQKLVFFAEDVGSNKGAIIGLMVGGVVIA
In short: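 Recombinant human Aβ1–42 (HFIP-treated) dissolved in DMSO, diluted into PBS (50 mM NaH2PO4, 100 mM NaCl, pH 7.40); final 20 μM Aβ1–42 with 5 μM ThT ± test compound at 10, 2, 0.4, 0.08 μM (from 10 mM DMSO stocks). Incubated 37°C for 24 h; ThT fluorescence read every 10 min, ex 460/em 508 nm. IC50 from concentration-response curves; mean ± SEM, 4 independent experiments.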

T1 sequence (P05067 672-713): as above
Sequence of Aβ1–42 fibrils (P05067 672-713): as above

`O=c1cc(-c2ccc(O)c(-c3c(O)cc(O)c4c(=O)cc(-c5ccc(O)cc5)oc34)c2)oc2cc(O)cc(O)c12` [Amentoflavone, amentoflavone] was tested, and the “Structural change of preformed Aβ1–42 fibrils (AFM)” value (preformed Aβ1–42 fibrils [1]) was “conformational changes of the fibrils into amorphous Aβ1–42 aggregates”, the “Conversion of Aβ1–42 fibrils to oligomers and monomers (immunoblot)” value (Aβ1–42 fibrils) was “did not increase the conversion of Aβ1–42 fibrils to oligomers and monomers” and the EC50 (preformed Aβ1–42 fibrils [2]) was 0.59 ± 0.19 µM. For the same compound, the “Time to decline of ThT fluorescent intensity after addition” value (preformed Aβ1–42 fibrils [2]; concentration-dependent decline, preformed Aβ1–42 fibrils) was at most 30 min, the “Time to lowering of ThT fluorescent intensity after the treatment” value (preformed Aβ1–42 fibrils [2]; concentration-dependent, preformed Aβ1–42 fibrils) was at most 1 h and the IC50 [3] was 0.26 ± 0.03 µM.
`COc1ccc(-c2cc(=O)c3c(O)cc(O)cc3o2)cc1-c1c(O)cc(O)c2c(=O)cc(-c3ccc(O)cc3)oc12` [Bilobetin, bilobetin] showed an EC50 (preformed Aβ1–42 fibrils [2]) of 2.45 ± 1.28 µM and an IC50 [3] of 1.53 ± 0.2 µM.
In the case of `COc1cc(O)c2c(=O)cc(-c3ccc(OC)c(-c4c(O)cc(O)c5c(=O)cc(-c6ccc(O)cc6)oc45)c3)oc2c1` [Ginkgetin, ginkgetin], the EC50 (preformed Aβ1–42 fibrils [2]) is reported as 6.81 ± 4.08 µM and the IC50 [3] is reported as 4.92 ± 1.31 µM.
In the case of `COc1ccc(-c2cc(=O)c3c(O)cc(O)c(-c4cc(-c5cc(=O)c6c(O)cc(O)cc6o5)ccc4OC)c3o2)cc1` [Isoginkgetin, isoginkgetin], the EC50 (preformed Aβ1–42 fibrils [2]) is reported as over 10 µM and the IC50 [3] is reported as 1.8 ± 0.38 µM.
`COc1cc(O)c2c(=O)cc(-c3ccc(O)c(-c4c(O)cc(O)c5c(=O)cc(-c6ccc(O)cc6)oc45)c3)oc2c1` [Sequoiaflavone] showed an EC50 (preformed Aβ1–42 fibrils [2]) of 2.04 ± 0.79 µM and an IC50 [3] of 0.29 ± 0.01 µM.
`COc1cc(O)c2c(=O)cc(-c3ccc(O)cc3)oc2c1-c1cc(-c2cc(=O)c3c(O)cc(O)cc3o2)ccc1O` [Sotetsuflavone, sotetsuflavone] gave an EC50 (preformed Aβ1–42 fibrils [2]) of over 10 µM and an IC50 [3] of 8.7 ± 1.21 µM.
